# From ChEMBL document CHEMBL3868602, “Novel synthetic chalcones induce apoptosis in the A549 non-small cell lung cancer cells harboring a KRAS mutation” (Bioorg Med Chem Lett, 2016)
# pEC50: −log10 of the molar value. Activity calls are given as the source filed them. The calls are words filed in the database; no cut-off is given here.
# How the values were obtained:
# A549 [1] = test: (§1) Cytotoxicity against human A549 cells harboring KRAS mutant assessed as increase in apoptotic cells after 72 hrs by crystal violet staining based assay; format: functional, cell-based
# Procedure, shortened: (§2)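 Cells exposed 72 h to compound or DMSO vehicle, either at 1 and 10 μM or over 0.033–10 μM dose series. Surviving cells then stained with crystal violet and absorbance read at 562 nm. Effect expressed as % dead/apoptotic cells relative to DMSO, average of triplicates; dose curves n=6, run twice, mean ± SD, giving EC50.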
# [2] = Cytotoxicity against human A549 cells harboring KRAS mutant assessed as apoptotic cells at 10 uM after 72 hrs by crystal violet staining based assay; format: functional; procedure, shortened: as §2
# [3] = as §1; format: functional, cell-based; settings: A549, 72 h; procedure, shortened: as §2
# A549 [4] = test: Cytotoxicity against human A549 cells harboring KRAS mutant assessed as increase in apoptotic cells at 1 uM after 72 hrs by crystal violet staining based assay; format: functional, cell-based; procedure, shortened: as §2
# A549 [5] = test: Induction of apoptosis in human A549 cells harboring KRAS mutant assessed as blockage of G2/M transition phase at 1 uM after 24 hrs by propidium iodide staining based flow cytometry; format: functional, cell-based
# Procedure, shortened: (§3)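 Serum-starved 24 h to block in G1/G0, then returned to FBS-containing medium with test agent at 1 μM for a further 24 h. 0.5 × 10^6 treated cells stained with propidium iodide and analysed by flow cytometry, gating G1, S, G2/M plus apoptotic and necrotic populations. n=4–5 repeats.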
# [6] = Cytotoxicity against human PC3 cells assessed as cell death at 1 uM after 72 hrs by crystal violet staining based assay; format: functional, PC-3
# Procedure, shortened: (§4)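 Cells treated with compound or DMSO vehicle for 72 h at 0.033–10 uM, then stained with crystal violet; absorbance at 562 nm taken as live cell number. Cell death read at 1 uM relative to DMSO controls. n=6, performed twice; mean ± SD.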
# [7] = Cytotoxicity against human HPAC CRL2119 cells assessed as cell death at 1 uM after 72 hrs by crystal violet staining based assay; format: functional; procedure, shortened: as §4
# [8] = Cytotoxicity against mouse Panc02 cells assessed as cell death at 1 uM after 72 hrs by crystal violet staining based assay; format: functional; procedure, shortened: as §4
# [9] = Cytotoxicity against human A549 cells harboring KRAS mutant assessed as cell death at 1 uM after 72 hrs by crystal violet staining based assay; format: functional; procedure, shortened: as §4
# [10] = Cytotoxicity against NHBE cells assessed as decrease in cell viability at 0.01 to 10 uM after 72 hrs by crystal violet staining based assay; format: toxicity; settings: human; procedure, shortened: as §2
# [11] = Therapeutic index, ratio of EC50 for NHBE cells to EC50 for human A549 cells harboring KRAS mutant; format: cell-based; settings: NHBE cells versus A549 cells harboring KRAS mutant, read-out: Ratio EC50
# Procedure, shortened: (§5)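 Ratio computed from EC50 values obtained by 72 h crystal violet survival assays (absorbance 562 nm) in each cell line, divided by the A549 EC50.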
# [12] = Effect on cell cycle in NHBE cells at 1 uM after 24 hrs by propidium iodide staining based flow cytometry; settings: human; procedure, shortened: as §3
# A549 [13] = test: Suppression of cyclin A2 level in human A549 cells harboring KRAS mutant at 1 uM after 8 to 48 hrs by Western blot analysis; format: functional, cell-based
# Procedure, shortened: (§6)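 A549 cells given serum-containing medium with DMSO or 1 μM compound for 8, 24 or 48 h. Lysates immunoblotted for cyclin A2, cyclin B1, phospho-Rb, total Rb and phospho-STMN1. Two independent experiments.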
# [14] = biological target: T1, Retinoblastoma-associated protein (Homo sapiens) (UniProt P06400); test: Inhibition of phosphorylated retinoblastoma protein level in human A549 cells harboring KRAS mutant at 1 uM after 8 to 48 hrs by Western blot analysis; format: cell-based; procedure, shortened: as §6
# T1 sequence (whole entry): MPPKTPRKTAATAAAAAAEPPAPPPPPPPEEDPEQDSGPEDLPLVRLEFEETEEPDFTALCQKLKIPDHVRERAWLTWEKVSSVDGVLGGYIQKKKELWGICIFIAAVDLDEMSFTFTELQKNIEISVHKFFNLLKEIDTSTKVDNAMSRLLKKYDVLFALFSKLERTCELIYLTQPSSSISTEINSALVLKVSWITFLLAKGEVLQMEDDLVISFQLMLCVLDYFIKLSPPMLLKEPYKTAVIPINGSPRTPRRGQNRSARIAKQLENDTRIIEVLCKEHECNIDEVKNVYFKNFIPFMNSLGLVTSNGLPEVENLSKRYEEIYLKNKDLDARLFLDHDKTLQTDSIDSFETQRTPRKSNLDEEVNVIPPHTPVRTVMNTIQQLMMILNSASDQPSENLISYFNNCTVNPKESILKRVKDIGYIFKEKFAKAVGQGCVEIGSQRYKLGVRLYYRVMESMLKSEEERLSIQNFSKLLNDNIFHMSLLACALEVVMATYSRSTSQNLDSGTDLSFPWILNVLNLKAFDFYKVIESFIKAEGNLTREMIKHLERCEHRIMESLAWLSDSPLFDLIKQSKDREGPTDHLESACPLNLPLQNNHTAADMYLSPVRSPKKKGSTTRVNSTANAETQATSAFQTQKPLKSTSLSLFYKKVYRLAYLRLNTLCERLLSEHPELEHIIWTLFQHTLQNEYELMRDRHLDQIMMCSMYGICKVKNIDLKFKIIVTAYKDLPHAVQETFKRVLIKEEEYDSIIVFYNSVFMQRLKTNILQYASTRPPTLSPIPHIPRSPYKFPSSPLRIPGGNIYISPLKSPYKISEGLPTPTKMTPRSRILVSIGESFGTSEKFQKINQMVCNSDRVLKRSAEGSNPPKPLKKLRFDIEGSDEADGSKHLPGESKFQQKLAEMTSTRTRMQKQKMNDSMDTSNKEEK
# Stathmin (Homo sapiens) = biological target: T2, Stathmin (Homo sapiens) (UniProt P16949); test: Increase in STMN1 phosphorylation in human A549 cells harboring KRAS mutant at 1 uM after 8 hrs by Western blot analysis; format: cell-based; procedure, shortened: as §6
# T2 sequence (whole entry): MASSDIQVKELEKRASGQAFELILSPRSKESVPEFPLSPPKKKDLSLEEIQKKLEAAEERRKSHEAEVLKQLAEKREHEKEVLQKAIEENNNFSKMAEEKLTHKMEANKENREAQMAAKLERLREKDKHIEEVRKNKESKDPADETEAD
# [15] = Cell cycle arrest in human PC3 cells assessed as blockage of G1 phase at 1 uM after 24 hrs by propidium iodide staining based flow cytometry; format: functional; settings: PC-3; procedure, shortened: as §3
# [16] = Cell cycle arrest in human PC3 cells assessed as inhibition of S phase at 1 uM after 24 hrs by propidium iodide staining based flow cytometry; format: functional; settings: PC-3; procedure, shortened: as §3
# PC-3 = test: Induction of apoptosis in human PC3 cells after 72 hrs by crystal violet staining based assay; format: functional, cell-based; procedure, shortened: as §2
# HPAC = test: Induction of apoptosis in human HPAC CRL2119 cells after 72 hrs by crystal violet staining based assay; format: functional, cell-based; procedure, shortened: as §2
# Panc02 = test: Induction of apoptosis in mouse Panc02 cells after 72 hrs by crystal violet staining based assay; format: functional, cell-based; procedure, shortened: as §2
# A549 [17] = test: Ratio of EC50 for human PC3 cells to EC50 for human A549 cells harboring KRAS mutant; format: functional; procedure, shortened: as §5
# A549 [18] = test: Ratio of EC50 for mouse Panc02 cells to EC50 for human A549 cells harboring KRAS mutant; format: functional; procedure, shortened: as §5
# A549 [19] = test: Ratio of EC50 for human HPAC CRL2119 cells to EC50 for human A549 cells harboring KRAS mutant; format: functional; procedure, shortened: as §5
SMILES,Activity (A549 [1]),pEC50 [3],Activity (A549 [4]),further results
O=C1/C(=C/c2ccc3c(ccn3Cc3ccccc3)c2)CCc2ccc(F)cc21,Dose-dependent effect,,,
CC(=O)n1ccc2cc(/C=C3\CCc4ccc(F)cc4C3=O)ccc21,Dose-dependent effect,,,Activity [2]: 28%
Cn1ccc2ccc(/C=C3\CCc4ccccc4C3=O)cc21,Dose-dependent effect,6.33,Active,
COc1cc2c(cc1OC)C(=O)/C(=C/c1ccc3ccn(C)c3c1)CC2,Dose-dependent effect,5.00,Active,
COc1ccc2c(c1)C(=O)/C(=C/c1ccc3[nH]ccc3c1)CC2,Dose-dependent effect,6.26,Active,Activity (A549 [5]): Active; Activity [6]: <40%; Activity [7]: <40%; Activity [8]: <40%; Activity [9]: 80%; Activity [10]: Non-Toxic; selectivity ratio [11]: > 18; Activity [12]: Non-Toxic; Activity (A549 [13]): Active; inhibition [14]: Active; Activity (Stathmin (Homo sapiens)): Active
O=C1/C(=C/c2ccc3[nH]ccc3c2)CCc2ccc(F)cc21,Dose-dependent effect,6.57,Active,
Cn1ccc2cc(/C=C3\CCc4ccc(Br)cc4C3=O)ccc21,Dose-dependent effect,,,Activity [2]: 21%
Cn1ccc2cc(/C=C3\CCc4ccccc4C3=O)ccc21,Dose-dependent effect,6.33,Active,
Cn1ccc2ccc(/C=C3\CCc4ccc(Br)cc4C3=O)cc21,Dose-dependent effect,,,Activity [2]: 26%
CCn1ccc2cc(/C=C3\CCc4ccccc4C3=O)ccc21,Dose-dependent effect,6.34,Active,
COc1ccc2c(c1)C(=O)/C(=C/c1ccc3c(ccn3C)c1)CC2,Dose-dependent effect,5.52,Active,
CC(C)(C)OC(=O)n1ccc2cc(/C=C3\CCc4ccccc4C3=O)ccc21,Dose-dependent effect,,,
COc1ccc2c(c1)C(=O)/C(=C/c1ccc3ccn(C)c3c1)CC2,Dose-dependent effect,5.24,Active,
Cn1ccc2cc(/C=C3\CCc4ccc(F)cc4C3=O)ccc21,Dose-dependent effect,6.70,Active,
CCn1ccc2cc(/C=C3\CCc4ccc(Br)cc4C3=O)ccc21,Dose-dependent effect,,,
O=C1/C(=C/c2ccc3[nH]ccc3c2)CCc2ccccc21,Dose-dependent effect,5.95,Active,
COc1cc(/C=C2\CCc3ccc(F)cc3C2=O)cc(OC)c1OC,,,,Activity [15]: Active; inhibition [16]: Active
CCn1ccc2cc(/C=C3\CCc4ccc(F)cc4C3=O)ccc21,Dose-dependent effect,6.96,Active,"Activity (PC-3): Dose-dependent effect; pEC50 (PC-3; PC-3, 72 h): 6.35; Activity (HPAC): Dose-dependent effect; pEC50 (HPAC): 6.51; Activity (Panc02): Dose-dependent effect; pEC50 (Panc02; Panc02, 72 h): 6.23; Ratio EC50 (A549 [17]): >4; Ratio EC50 (A549 [18]): >4; Ratio EC50 (A549 [19]): 2.8"
CCn1ccc2cc(/C=C3\CCc4cc(OC)c(OC)cc4C3=O)ccc21,Dose-dependent effect,,,Activity [2]: 19%
CC(C)(C)OC(=O)n1ccc2cc(/C=C3\CCc4ccc(F)cc4C3=O)ccc21,Dose-dependent effect,,,
CCn1ccc2cc(/C=C3\CCc4ccc(OC)cc4C3=O)ccc21,Dose-dependent effect,5.52,Active,
COc1cc2c(cc1OC)C(=O)/C(=C/c1ccc3c(ccn3C)c1)CC2,Dose-dependent effect,,,
O=C1/C(=C/c2ccc3[nH]ccc3c2)CCc2ccc(Br)cc21,Dose-dependent effect,,,Activity [2]: 16%
